Laboratory results published in ChEMBL document CHEMBL1128682, “Design and synthesis of new naphthalenic derivatives as ligands for 2-[125I]iodomelatonin binding sites” (J Med Chem, 1995).

Biological target: T1, Melatonin receptor (Gallus gallus, UniProt P49288+P51050+P49285)
Assay: Effect of compound on Melatonin receptor in chicken brain in the presence of MnCl2

| Structure (SMILES) | Ki |
| --- | --- |
| CCC(=O)NCCc1c(OC)ccc2ccccc12 | 0.297 nM |

Biological target: T1, Melatonin receptor
Assay: Competitive binding by the displacement of 2-[125I]- Iodomelatonin binding from melatonin receptors in chicken brain membranes
Type: cell membranes, Membrane
Method in brief: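 Whole chicken brain (Redbro, 4 months) homogenized in ice-cold 50 mM Tris-HCl pH 7.4, washed twice by centrifugation, and resuspended at 5 mg protein/mL. Filtration through PEI-soaked glass fiber filters, then gamma counting. Nonspecific binding defined with 10 μM 2-iodomelatonin. Triplicates. Ki from IC50 by Cheng-Prusoff; one or two determinations.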

| Structure (SMILES) | Ki |
| --- | --- |
| CCCCC(=O)NCCc1cc(OC)ccc1OC | > 1000 nM |
| COc1ccc2ccccc2c1CCNC(C)=O | 2.68 nM |
| CC(=O)NCCc1ccc(Cl)cc1 | > 1000 nM |
| COc1ccc(OC)c(CCNC(=O)C2CC2)c1 | 386 nM |
| COc1ccc2ccc(OC)c(CCNC(=O)C(F)(F)F)c2c1 | 0.4 nM |
| COc1cccc(CCNC(C)=O)c1 | 253 nM |
| COc1ccc2ccccc2c1CC(C)NC(=O)C(F)(F)F (stereo not given) | > 1000 nM |
| CCC(=O)NCCc1c(OC)ccc2ccc(OC)cc12 | 0.07 nM |
| COc1ccc(CCNC(C)=O)cc1 | > 1000 nM |
| COc1ccc2ccccc2c1CC(C)NC(C)=O (stereo not given) | 421 nM |
| CCc1ccc(OC)c(CCNC(C)=O)c1 | 217 nM |
| CC(=O)NCCc1cccc(F)c1 | > 1000 nM |
| COc1ccc(Br)cc1CCNC(C)=O | 42 nM |
| COc1ccc(C)cc1CCNC(C)=O | 192 nM |
| CCCC(=O)NCCc1c(OC)ccc2ccccc12 | 1.37 nM |
| CCC(=O)NCCc1c(OC)ccc2ccccc12 | 0.68 nM |
| COc1ccc2ccc(OC)c(CCNC(C)=O)c2c1 | 0.1 nM |
| COc1ccc2ccc(OC)c(CCNC(=O)C3CC3)c2c1 | 0.05 nM |
| CC(=O)NCCc1ccccc1Cl | > 1000 nM |
| CCC(=O)NCCc1cc(OC)ccc1OC | 17.5 nM |
| COc1ccc2ccccc2c1CCNC(=O)C(F)(F)F | 0.54 nM |
| CC(=O)NCCc1cccc(Cl)c1 | > 1000 nM |
| COc1ccc2ccccc2c1CCNC(=O)C1CC1 | 19.4 nM |
| CCC(=O)NCCc1cc(Br)ccc1OC | 8 nM |
| COc1ccc(OC)c(CCNC(C)=O)c1 | 69.9 nM |
| COc1ccccc1CCNC(C)=O | 213 nM |
| CC(=O)NCCc1cccc2ccccc12 | 321 nM |
| CCCCC(=O)NCCc1c(OC)ccc2ccccc12 | 237 nM |

Biological target: T1, Melatonin receptor
Assay: Effect of compound on Melatonin receptor in chicken brain in the presence of GTP-gamma-S

| Structure (SMILES) | Ki |
| --- | --- |
| CCC(=O)NCCc1c(OC)ccc2ccccc12 | 2.86 nM |
